Test results taken from article PMC3753203 (Journal of immunology (Baltimore, Md. : 1950), 2013).
pEC50: −log10 of the molar value.

Key:
[1] = target: T1, recombinant mouse CRT (calreticulin) (Mus musculus, UniProt P14211); test: Surface plasmon resonance binding to immobilized CRT; conditions: SPR, 25°C, 10 mM HEPES pH 7.4, 50 mM KCl, 0.5 mM CaCl2, 100 μM ZnCl2, 0.005% surfactant P-20; mouse CRT immobilized 3000 RU; 10 μl/min; mean ± SEM
T1 sequence (P14211 18-416): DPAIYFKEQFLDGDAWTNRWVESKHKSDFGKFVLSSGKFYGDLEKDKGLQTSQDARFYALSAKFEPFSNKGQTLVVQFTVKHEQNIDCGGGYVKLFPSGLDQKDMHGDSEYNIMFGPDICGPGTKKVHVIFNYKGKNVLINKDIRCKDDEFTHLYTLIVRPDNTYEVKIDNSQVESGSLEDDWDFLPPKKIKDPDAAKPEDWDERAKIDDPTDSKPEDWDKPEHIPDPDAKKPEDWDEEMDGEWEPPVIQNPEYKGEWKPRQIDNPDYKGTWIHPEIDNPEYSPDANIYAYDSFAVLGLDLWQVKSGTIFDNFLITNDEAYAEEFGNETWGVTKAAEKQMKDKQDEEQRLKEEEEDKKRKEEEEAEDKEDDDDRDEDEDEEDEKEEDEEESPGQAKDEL

NO signaling [2] = conditions: ref [11]; cited from earlier work
bone damage in CIA mice = test: X-ray radiological scoring of bone damage in CIA mice; format: in vivo, mouse; conditions: 0.8 and 8.0 ng/gm BW, N = 10, score 0-5
Outline: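 CIA mice dosed weekly i.p. with 0.8 or 8.0 ng/gm BW test compound or PBS. Limbs X-rayed on a microradiography system (anode current 25mA, 4.5 s exposure). Coded films scored blind by a rheumatologist, front and rear paws separately, 0–5 (none to complete joint destruction). N=10.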

[3] = system: collagen-induced arthritis in DBA/1 mice; test: Collagen-induced arthritis: onset, incidence, arthritis score; format: in vivo, mouse; conditions: i.p.; for disease incidence: log-rank (Mantel-Cox)
[4] = system: ROS production in RAW 264.7 pre-OC cells; test: ROS production; format: cell-based, mouse; conditions: RAW 264.7, 3 × 10^4/well, in words
Outline: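 RAW 264.7 cells, 3×10^4 per well, exposed to various test compound concentrations and loaded with CM-H2DCFDA. Fluorescence (ex 488/em 515 nm) read every 5 min over 500 min; ROS expressed as FU/min.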

[5] = system: erosive bone damage in CIA mice; test: Micro-CT of bone damage in CIA mice; format: in vivo, mouse; conditions: all treated mice, various doses
Outline: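 Limbs from arthritic mice fixed in 10% formalin, stored in 70% ethanol, scanned in water: 80 kV, 80 μA, 0.508 mm Al filter plus acrylic beam flattener, 1600 ms/frame, 400 views at 0.5°, 4 frames averaged, 2×2 binning, 18 μm voxels. Bone masks for carpals, tarsals, calcaneus, talus, phalanges; thresholds 2000 HU cortical, 1200 HU trabecular.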

[6] = system: TRAP-positive mononuclear (pre-OC) bone marrow cells; test: Pre-OC abundance in bone marrow of CIA mice; format: in vivo, mouse
Outline: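 Fresh bone marrow cells harvested from CIA mice dosed weekly i.p. with various amounts of test compound or PBS; TRAP staining used to enumerate pre-osteoclasts.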

[7] = system: bovine cortical bone disks / mouse BMC-derived OCs; test: Ex vivo degradation of bovine bone disks; format: cell-based; conditions: 100 nM c(HS4-4), mouse BMCs, 10 days, OC counts and resorption pits
Outline: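 Bovine cortical bone disks (5-mm) were sonicated in water, stored dry, and sterilised in ethanol plus 30 min UV. Culture ran 10 days, medium renewed every other day. TRAP-positive OCs per disk were counted; cells were sonicated off in ammonium hydroxide; disks were stained with 1% toluidine blue for 30 s; pits were counted across the whole surface by reflected light. Mean ± SEM.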

NO signaling [8] = test: NO signaling activation; format: cell-based; conditions: read-out: EC50 NO, Table I
[9] = system: osteoclasts in CIA joint tissues; test: OC abundance in joint tissue of CIA mice; format: in vivo, mouse; conditions: various doses incl. 'subclinical'; N=10 PBS, 5 per treatment group; TRAP
Outline: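 Limbs from CIA mice given weekly i.p. test compound or PBS decalcified 14 days in 10% EDTA, paraffin-embedded, serially sectioned and stained for TRAP (or H&E). TRAP-positive multinucleated cells counted; total across front and rear paws and knees, mean ± SEM. N=10 PBS, 5 per treatment group.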

[10] = system: osteoclast formation of BMCs harvested from CIA mice; test: Ex vivo OC differentiation of BMCs from treated CIA mice; format: in vivo, mouse; conditions: 6 days OC-differentiating culture, dose-dependent pattern
Outline: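 DBA/1 mice (7 weeks) were immunised intradermally at the tail base with 100 μg chicken CII in CFA. They received test compound intraperitoneally once weekly at 0.0, 0.8, 8 or 80 ng/gm BW in 50 μl PBS. Bone marrow cells were then cultured for 6 days under OC-differentiating conditions (M-CSF 10 ng/ml; RANKL 20 ng/ml added after day 2). TRAP-positive multinucleated cells (>3 nuclei) were counted.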

[11] = system: bone matrix degradation by DBA/1 mouse BMC-derived OCs; test: Degradation of artificial; format: cell-based; conditions: 100 nM c(HS4-4), primary DBA/1 BMCs, day 15, Von Kossa
Outline: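 Test compound (100 nM) or PBS was added to mouse BMC cultures on osteoblast-derived matrix. SaOS-2 cells (12,000/well) grew in McCoy's 5A/15% FBS; at 80–90% confluence they were switched to osteoblast differentiation medium (10% FBS, 2mM glutamine, ascorbic acid, 10mM β-glycerol phosphate) for 20–25 days, then removed with 15mM NH4OH. DBA/1 BMCs (200,000/well) received M-CSF 10 ng/ml for 2 days, then M-CSF plus RANKL 20 ng/ml. At day 15, cells were removed; remaining matrix was Von Kossa-stained, photographed and area-quantified.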

[12] = system: osteoclast differentiation of DBA/1 mouse BMCs; test: In vitro OC differentiation, mouse bone marrow cells; format: cell-based; conditions: M-CSF + RANKL, 6 days
[13] = system: osteoclast differentiation of DBA/1 mouse BMCs; conditions: 15-mer linear peptide; ref [10]; cited from earlier work
trypsin/chymotrypsin = conditions: linear peptidic SE ligand, completely degraded; ref [11]; cited from earlier work
[14] = system: collagen-induced arthritis in mice; conditions: 15-mer SE peptidic ligand in vivo in mice; ref [10]; cited from earlier work
[15] = 80 ng/gm BW per week, N=10 per group
[16] = 800 ng/gm BW per week, N=10 per group

With 70-QKRAA-74 [70-74*0401] the “Affinity to CRT, ka” value [1] was 2.9 ± 2.9 ×10^2 1/Ms and the “Affinity to CRT, kd” value [1] was 5.6 ± 5.1 ×10^−3 1/s.
In the case of cQKRAA [c(HS4-4)], the “NO signaling activation, concentration” value (NO signaling [2]) is given as “low nM concentrations”, the “bone damage (radiological score, X-ray)” value (bone damage in CIA mice) is given as “significantly higher bone damage” and the “CIA soft tissue disease parameters (onset, incidence, score)” value ([3]; 0.8 ng/gm BW per week) is given as “no effect on any of the three CIA soft tissue disease parameters”. The “CIA soft tissue disease parameters (onset, incidence, score)” value ([3]; 8.0 ng/gm BW per week) was “no effect on any of the three CIA soft tissue disease parameters”, the disease onset [3, 15] was “significantly facilitated disease onset” and the “mean arthritis scores (joint swelling)” value ([3]; 80 ng/gm BW per week, N=10 per group, 4-point scale per paw) was “significantly increased mean arthritis scores”. For the same substance, the disease incidence [3, 15] was “increased disease incidence”, the “mean arthritis scores, effect in the higher dose” value ([3]; 800 ng/gm BW per week ("the higher dose"), N=10 per group) was “but not in the higher dose” and the disease onset [3, 16] was “significantly facilitated disease onset”. For the same substance, the disease incidence [3, 16] was “increased disease incidence”, the ROS signaling [4] was “activated ROS signaling” and the “erosive bone damage (micro-CT)” value [5] was “more severe erosive bone damage”. For the same substance, the “TRAP-positive pre-OC cells in bone marrow” value ([6]; 80 ng/gm BW group) was “peak effect”, the “TRAP-positive mononuclear (pre-OC) cells in bone marrow, dose dependence” value ([6]; all c(HS4-4)-treated mice) was “dose-dependent effect” and the “degradation of bovine bone disks” value [7] was “higher capacity to degrade artificial bone matrix and bovine bone disks ex vivo”. The pEC50 (NO signaling [8]) was 9.00, the “Affinity to CRT, ka” value [1] was 2.7 ± 0.5 ×10^3 1/Ms and the “Affinity to CRT, kd” value [1] was 1.4 ± 0.2 ×10^−3 1/s. For the same substance, the “OC numbers in arthritic joints” value [9] was “significantly higher numbers of OCs”, the “OCs formed ex vivo by BMCs from treated CIA mice” value [10] was “significantly higher numbers of OCs in a similar dose-dependent pattern” and the “degradation of artificial bone matrix” value [11] was “higher capacity to degrade artificial bone matrix”. The “OC differentiation (in words)” value [12] was “markedly enhanced OC differentiation in a dose-dependent manner”.
In the case of 65-KDLLEQKRAAVDTYC-79 [65-79*0401], the osteoclastogenesis activation [13] is listed as “can activate osteoclastogenesis”, the “time to complete degradation by trypsin/chymotrypsin” value (trypsin/chymotrypsin) is listed as ≤ 30 min and the pEC50 (NO signaling [8]) is listed as 4.22. The “Affinity to CRT, ka” value [1] was 5.1 ± 4.8 ×10^4 1/Ms, the “Affinity to CRT, kd” value [1] was 7.4 ± 3.1 ×10^−3 1/s and the “effect on erosive bone damage in CIA” value [14] was “enhanced erosive bone damage in collagen-induced arthritis”.
